Values after ≈ are worked out from the molar mass of the structure shown. Active and inactive are the calls of the source. The rule behind the calls is not given here.
What was measured:
Enterococcus faecalis = experiment: Antibacterial activity against vancomycin-resistant Enterococcus faecalis MGH2 EF1 by microbroth technology; type: functional
Method in brief: (§1)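 Drug-resistant panel strains (levofloxacin/oxacillin-resistant S. aureus, levofloxacin/penicillin-resistant S. pneumoniae, vancomycin-resistant E. faecalis and E. faecium). Broth microdilution MIC in µg/mL; value reported as MIC90 across the strains of each resistant group.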

Cytochrome P450 2C19 = Cytochrome P450 2C19 (Homo sapiens, UniProt P33261); experiment: Inhibition of human liver microsome CYP2C19; type: ADME, microsomes
Sequence of Cytochrome P450 2C19 (P33261 whole entry): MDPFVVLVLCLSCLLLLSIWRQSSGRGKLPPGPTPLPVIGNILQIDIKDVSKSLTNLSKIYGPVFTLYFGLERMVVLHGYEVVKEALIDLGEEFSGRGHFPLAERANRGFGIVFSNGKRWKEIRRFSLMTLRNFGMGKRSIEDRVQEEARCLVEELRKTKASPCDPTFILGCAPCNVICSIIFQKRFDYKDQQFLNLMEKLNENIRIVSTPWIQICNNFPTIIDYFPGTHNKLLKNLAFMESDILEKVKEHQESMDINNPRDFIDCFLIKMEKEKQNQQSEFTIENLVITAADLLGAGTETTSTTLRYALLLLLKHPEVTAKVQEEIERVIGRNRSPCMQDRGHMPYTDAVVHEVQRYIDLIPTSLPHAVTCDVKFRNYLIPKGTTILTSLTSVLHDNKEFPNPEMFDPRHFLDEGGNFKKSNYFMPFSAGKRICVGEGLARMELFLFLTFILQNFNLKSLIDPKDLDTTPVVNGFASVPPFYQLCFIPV
Method in brief: (§2)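 Done in duplicate with 0.03-0.2 mg/mL human liver microsomes, 1 mM NADPH and 50 mM potassium phosphate, pH 7.4. Probe substrates: 30 µM phenacetin (1A2), 7.5 µM diclofenac (2C9), 50 µM […], 10 µM dextromethorphan (2D6), and 50 µM phenacetin, 50 µM midazolam or 1.5 µM felodipine (3A4). Drug was tested at 0-1000 µM. Reactions were quenched with ice-cold acetonitrile after 7-30 min and analysed by LC/MS.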

[1] = AUC (0 to 24 hrs) in Sprague-Dawley rat plasma at 200 mg/kg/day, po after 14 days; type: ADME, organism-based; parameters: dose 200 mg/kg/day, time < 24 hr, route oral
Method in brief: (§3)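 Female Sprague-Dawley rats received vehicle or drug by oral gavage daily for 14 days, at doses of 40-1000 (mg/kg)/day across the studies. End points were moribundity or lethality, hematology (RBC, hemoglobin, hematocrit, reticulocytes), bone marrow M:E ratio and plasma AUC(0-24).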

[2] = Cmax in Sprague-Dawley rat at 20 mg/kg, po; type: ADME, organism-based; parameters: dose 20 mg/kg, route oral; details: in vivo
Streptococcus pyogenes = experiment: Antibacterial activity against Streptococcus pyogenes C203 by micro-broth technology; type: functional
Staphylococcus aureus [3] = experiment: Antibacterial activity against Staphylococcus aureus UC76 in po dosed CD1 mouse systemic infection model assessed as mortality after 7 days; type: functional
Cytochrome P450 3A4 = Cytochrome P450 3A4 (Homo sapiens, UniProt P08684); experiment: Inhibition of human liver microsome CYP3A4; type: ADME, microsomes; method in brief: as §2
Sequence of Cytochrome P450 3A4 (P08684 whole entry): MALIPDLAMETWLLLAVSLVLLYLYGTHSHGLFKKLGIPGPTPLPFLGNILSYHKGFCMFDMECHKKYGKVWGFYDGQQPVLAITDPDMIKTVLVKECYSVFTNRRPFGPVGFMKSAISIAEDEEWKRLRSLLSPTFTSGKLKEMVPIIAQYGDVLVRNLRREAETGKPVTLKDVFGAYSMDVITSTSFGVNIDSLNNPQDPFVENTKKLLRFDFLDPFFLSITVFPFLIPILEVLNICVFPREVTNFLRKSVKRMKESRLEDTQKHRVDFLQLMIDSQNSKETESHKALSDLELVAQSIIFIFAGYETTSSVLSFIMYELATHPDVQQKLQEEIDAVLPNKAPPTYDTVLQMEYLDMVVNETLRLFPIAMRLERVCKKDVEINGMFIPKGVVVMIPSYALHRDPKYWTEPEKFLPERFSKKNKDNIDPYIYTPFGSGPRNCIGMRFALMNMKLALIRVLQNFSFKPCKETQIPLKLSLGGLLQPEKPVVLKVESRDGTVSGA

Cytochrome P450 2D6 = Cytochrome P450 2D6 (Homo sapiens, UniProt P10635); experiment: Inhibition of human liver microsome CYP2D6; type: ADME, microsomes; method in brief: as §2
Sequence of Cytochrome P450 2D6 (P10635 whole entry): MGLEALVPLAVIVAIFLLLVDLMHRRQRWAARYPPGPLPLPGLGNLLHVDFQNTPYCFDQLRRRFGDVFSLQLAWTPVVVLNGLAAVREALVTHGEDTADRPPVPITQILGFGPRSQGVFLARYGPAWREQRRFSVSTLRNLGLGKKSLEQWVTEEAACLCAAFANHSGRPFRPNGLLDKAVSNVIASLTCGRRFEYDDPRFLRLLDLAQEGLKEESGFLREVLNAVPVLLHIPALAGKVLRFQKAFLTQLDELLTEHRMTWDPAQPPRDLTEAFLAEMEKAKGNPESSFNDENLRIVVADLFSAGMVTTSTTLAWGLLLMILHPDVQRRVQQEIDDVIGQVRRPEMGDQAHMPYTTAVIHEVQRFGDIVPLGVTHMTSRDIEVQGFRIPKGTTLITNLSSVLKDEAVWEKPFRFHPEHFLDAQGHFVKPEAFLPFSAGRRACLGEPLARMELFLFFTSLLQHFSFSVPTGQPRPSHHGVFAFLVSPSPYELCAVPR

Streptococcus pneumoniae [4] = experiment: Antibacterial activity against levofloxacin-penicillin-resistant Streptococcus pneumoniae SV1 SP3 by microbroth technology; type: functional; method in brief: as §1
[5] = Half life in Sprague-Dawley rat at 20 mg/kg, po; type: ADME, organism-based; parameters: dose 20 mg/kg, route oral; details: in vivo
Rattus norvegicus [6] = experiment: Effect on hematology in Sprague-Dawley rat assessed as increase in hematocrit at 600 mg/kg/day, po after 14 days; type: ADME, organism-based; parameters: route oral; details: in vivo, 336 h; method in brief: as §3
Staphylococcus aureus [7] = experiment: Antibacterial activity against methicillin-resistant Staphylococcus aureus SA1417 by micro-broth technology; type: functional
Staphylococcus aureus [8] = experiment: Antibacterial activity against levofloxacin-oxacillin-resistant Staphylococcus aureus UC76 SA1 by micro-broth technology; type: functional; method in brief: as §1
Rattus norvegicus [9] = experiment: Effect on hematology in Sprague-Dawley rat assessed as decrease in reticulocytes at 600 mg/kg/day, po after 14 days; type: ADME, organism-based; parameters: route oral; scale not given: the % may be the effect or the level left; details: in vivo, 336 h; method in brief: as §3
[10] = Volume of distribution at steady state in dog at 4 mg/kg, iv; type: ADME, organism-based, Canis lupus familiaris; parameters: dose 4 mg/kg, route intravenous; details: in vivo, read-out: Vdss
Escherichia coli = experiment: Inhibition of protein synthesis in Escherichia coli by cell-free transcription-translation assay; type: functional
Method in brief: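 E. coli cell-free coupled transcription/translation run in microtiter format with a luciferase reporter; luminescence was the read-out for protein synthesis.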

[11] = Clearance in mouse at 4 mg/kg, iv; type: ADME, organism-based; parameters: dose 4 mg/kg, route intravenous; details: in vivo
[12] = Cmax in dog at 20 mg/kg, po; type: ADME, organism-based, Canis lupus familiaris; parameters: dose 20 mg/kg, route oral; details: in vivo
[13] = Volume of distribution at steady state in mouse at 4 mg/kg, iv; type: ADME, organism-based; parameters: dose 4 mg/kg, route intravenous; details: in vivo, read-out: Vdss
Haemophilus influenzae = experiment: Antibacterial activity against Haemophilus influenzae by micro-broth technology; type: functional
Method in brief: (§4)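 MIC determined by broth microdilution, reported in µg/mL.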

[14] = target: T1, Amine oxidase [flavin-containing] A (Homo sapiens, UniProt P21397); experiment: Inhibition of human recombinant MAOA
T1 sequence (P21397 whole entry): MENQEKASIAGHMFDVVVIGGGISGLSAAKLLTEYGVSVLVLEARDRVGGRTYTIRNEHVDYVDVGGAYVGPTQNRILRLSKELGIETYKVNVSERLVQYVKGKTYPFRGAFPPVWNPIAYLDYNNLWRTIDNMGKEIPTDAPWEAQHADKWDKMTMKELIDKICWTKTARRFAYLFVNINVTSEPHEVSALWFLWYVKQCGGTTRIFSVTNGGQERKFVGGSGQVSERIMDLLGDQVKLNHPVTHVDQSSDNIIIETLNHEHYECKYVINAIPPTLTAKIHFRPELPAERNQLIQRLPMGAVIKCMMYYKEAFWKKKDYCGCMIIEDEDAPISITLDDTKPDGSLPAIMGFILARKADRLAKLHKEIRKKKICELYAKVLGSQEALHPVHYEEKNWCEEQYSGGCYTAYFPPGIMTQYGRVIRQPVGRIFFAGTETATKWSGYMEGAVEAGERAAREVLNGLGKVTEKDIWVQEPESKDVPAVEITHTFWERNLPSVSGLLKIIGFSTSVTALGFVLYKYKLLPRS

[15] = Cmax in mouse at 20 mg/kg, po; type: ADME, organism-based; parameters: dose 20 mg/kg, route oral; details: in vivo
Enterococcus = experiment: Bacteriostatic activity against Enterococcus after 48 hrs by time kill study; type: functional, organism-based
Rattus norvegicus [16] = experiment: Effect on hematology in Sprague-Dawley rat assessed as increase in hemoglobin at 600 mg/kg/day, po after 14 days; type: ADME, organism-based; parameters: route oral; details: in vivo, 336 h; method in brief: as §3
Canis familiaris [17] = experiment: AUC in dog at 20 mg/kg, po; type: ADME, organism-based, Canis lupus familiaris, Plasma; parameters: dose 20 mg/kg, route oral; details: in vivo
Moraxella catarrhalis = experiment: Antibacterial activity against Moraxella catarrhalis by microbroth technology; type: functional; method in brief: as §4
Rattus norvegicus [18] = experiment: AUC in Sprague-Dawley rat at 20 mg/kg, po; type: ADME, organism-based, Plasma; parameters: dose 20 mg/kg, route oral; details: in vivo
Rattus norvegicus [19] = experiment: Toxicity in Sprague-Dawley rat at 600 mg/kg/day, po after 14 days; type: organism-based; parameters: route oral; details: in vivo, 336 h; method in brief: as §3
Rattus norvegicus [20] = experiment: Bioavailability in Sprague-Dawley rat at 20 mg/kg, po; type: ADME, organism-based; details: in vivo
[21] = Half life in dog at 20 mg/kg, po; type: ADME, organism-based, Canis lupus familiaris; parameters: dose 20 mg/kg, route oral; details: in vivo
[22] = AUC in mouse at 20 mg/kg, po; type: ADME, organism-based; parameters: dose 20 mg/kg, route oral; details: plasma
Rattus norvegicus [23] = experiment: Increase in bone marrow myeloid/erythroid ratio in Sprague-Dawley rat at 600 mg/kg/day, po after 14 days; type: ADME, organism-based; parameters: route oral; details: in vivo, 336 h
Enterococcus faecium = experiment: Antibacterial activity against vancomycin-resistant Enterococcus faecium by micro-broth technology; type: functional; method in brief: as §1
Streptococcus pneumoniae [24] = experiment: Bactericidal activity against Streptococcus pneumoniae after 48 hrs by time kill study; type: functional, organism-based
Method in brief: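 Time-kill study: bacteria exposed continuously to drug at 2-16× the MIC and sampled over 48 h to assess eradication.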

Canis familiaris [25] = experiment: Bioavailability in dog at 20 mg/kg, po; type: ADME, organism-based, Canis lupus familiaris; details: in vivo
Staphylococcus aureus [26] = experiment: Antibacterial activity against methicillin-resistant Staphylococcus aureus SA1417 in po dosed CD1 mouse systemic infection model assessed as mortality after 7 days; type: functional
[27] = Volume of distribution at steady state in Sprague-Dawley rat at 10 mg/kg, iv; type: ADME, organism-based; parameters: dose 10 mg/kg, route intravenous; details: in vivo, read-out: Vdss
Cytochrome P450 2C9 = Cytochrome P450 2C9 (Homo sapiens, UniProt P11712); experiment: Inhibition of human liver microsome CYP2C9; type: ADME, microsomes; method in brief: as §2
Sequence of Cytochrome P450 2C9 (P11712 whole entry): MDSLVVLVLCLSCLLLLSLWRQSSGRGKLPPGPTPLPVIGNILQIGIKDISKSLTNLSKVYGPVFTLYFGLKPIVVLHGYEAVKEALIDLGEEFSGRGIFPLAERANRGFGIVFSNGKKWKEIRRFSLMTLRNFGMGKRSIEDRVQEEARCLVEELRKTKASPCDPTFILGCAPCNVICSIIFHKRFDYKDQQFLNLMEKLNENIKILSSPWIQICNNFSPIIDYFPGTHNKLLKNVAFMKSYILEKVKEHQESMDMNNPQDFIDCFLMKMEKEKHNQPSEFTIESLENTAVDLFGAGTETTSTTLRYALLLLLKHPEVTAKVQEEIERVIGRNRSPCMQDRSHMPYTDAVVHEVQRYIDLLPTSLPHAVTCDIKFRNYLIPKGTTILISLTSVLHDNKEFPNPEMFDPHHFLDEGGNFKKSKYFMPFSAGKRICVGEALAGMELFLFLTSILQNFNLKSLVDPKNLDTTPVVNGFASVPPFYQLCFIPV

[28] = AUC (0 to 24 hrs) in Sprague-Dawley rat plasma at 600 mg/kg/day, po after 14 days; type: ADME, organism-based; parameters: dose 600 mg/kg/day, time < 24 hr, route oral; method in brief: as §3
Rattus norvegicus [29] = experiment: Effect on hematology in Sprague-Dawley rat assessed as increase in red blood cells at 600 mg/kg/day, po after 14 days; type: ADME, organism-based; parameters: route oral; details: in vivo, 336 h; method in brief: as §3
Staphylococcus = experiment: Bacteriostatic activity against Staphylococcus after 48 hrs by time kill study; type: functional, organism-based
[30] = Half life in mouse at 20 mg/kg, po; type: ADME, organism-based; parameters: dose 20 mg/kg, route oral; details: in vivo
Cytochrome P450 1A2 = target: T2, Cytochrome P450 1A2 (Homo sapiens, UniProt P05177); experiment: Inhibition of human liver microsome CYP1A2; type: ADME, microsomes; method in brief: as §2
T2 sequence (P05177 whole entry): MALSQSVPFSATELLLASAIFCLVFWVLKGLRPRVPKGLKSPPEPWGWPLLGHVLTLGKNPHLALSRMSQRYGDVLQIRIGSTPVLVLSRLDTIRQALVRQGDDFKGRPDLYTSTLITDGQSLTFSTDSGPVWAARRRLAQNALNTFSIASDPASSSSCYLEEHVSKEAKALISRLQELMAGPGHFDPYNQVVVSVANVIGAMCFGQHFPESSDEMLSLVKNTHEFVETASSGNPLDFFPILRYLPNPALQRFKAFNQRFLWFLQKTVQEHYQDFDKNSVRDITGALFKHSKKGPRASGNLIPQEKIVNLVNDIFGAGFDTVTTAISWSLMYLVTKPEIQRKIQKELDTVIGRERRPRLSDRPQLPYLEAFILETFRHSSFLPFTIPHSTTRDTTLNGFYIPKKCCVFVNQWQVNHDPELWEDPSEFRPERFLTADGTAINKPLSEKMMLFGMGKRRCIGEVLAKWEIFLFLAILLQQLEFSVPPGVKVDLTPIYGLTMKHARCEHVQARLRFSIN

Staphylococcus aureus [31] = experiment: Antibacterial activity against […] in po dosed CD1 mouse systemic infection model assessed as mortality after 7 days; type: functional

NC(=O)[C@H]1CN(c2ccc([C@H]3CC[S@+]([O-])CC3)c(F)c2)C(=O)O1
MIC90 (Enterococcus faecalis): 4 µg/mL (≈ 11.8 µM)
IC50 (Cytochrome P450 2C19): > 900 µM
AUC at 24 h [1]: 223 µg·h/mL
Cmax [2]: 15900 ng/mL
MIC (Streptococcus pyogenes): 4 µg/mL (≈ 11.8 µM)
PD50 (Staphylococcus aureus [3]): 1.25 mg/kg
IC50 (Cytochrome P450 3A4): > 900 µM
IC50 (Cytochrome P450 2D6): > 900 µM
MIC90 (Streptococcus pneumoniae [4]): 2 µg/mL (≈ 5.88 µM)
half-life [5]: 5.8 h
Activity (Rattus norvegicus [6]): 8%
MIC (Staphylococcus aureus [7]): 4 µg/mL (≈ 11.8 µM)
MIC90 (Staphylococcus aureus [8]): 2 µg/mL (≈ 5.88 µM)
Activity (Rattus norvegicus [9]): 62%
Vd [10]: 0.7 L/kg
IC50 (Escherichia coli): 3.4 µM
clearance [11]: 25.2 mL/min/kg
Cmax [12]: 17900 ng/mL
Vd [13]: 3.3 L/kg
MIC (Haemophilus influenzae): > 8 µg/mL
IC50 [14]: 546 µM
Cmax [15]: 12300 ng/mL
Activity (Enterococcus): Active
Activity (Rattus norvegicus [16]): 8%
AUC (Canis familiaris [17]): 76.2 µg·h/mL
MIC (Moraxella catarrhalis): > 8 µg/mL
AUC (Rattus norvegicus [18]): 109 µg·h/mL
Activity (Rattus norvegicus [19]): Toxic
F (Rattus norvegicus [20]): 83%
half-life [21]: 6.2 h
AUC [22]: 48.3 µg·h/mL
Ratio (Rattus norvegicus [23]): 4.5
MIC90 (Enterococcus faecium): 4 µg/mL (≈ 11.8 µM)
Activity (Streptococcus pneumoniae [24]): Active
F (Canis familiaris [25]): 64%
PD50 (Staphylococcus aureus [26]): 1.7 mg/kg
Vd [27]: 6.2 L/kg
IC50 (Cytochrome P450 2C9): > 900 µM
AUC at 24 h [28]: 619 µg·h/mL
Activity (Rattus norvegicus [29]): 8%
Activity (Staphylococcus): Active
half-life [30]: 1.5 h
IC50 (Cytochrome P450 1A2): > 900 µM
PD50 (Staphylococcus aureus [31]): <5 mg/kg

NC(=O)[C@H]1CN(c2cc(F)c(N3CCOCC3)c(F)c2)C(=O)O1
MIC90 (Enterococcus faecalis): 8 µg/mL (≈ 24.4 µM)
PD50 (Staphylococcus aureus [3]): 6.7 mg/kg
MIC90 (Streptococcus pneumoniae [4]): 4 µg/mL (≈ 12.2 µM)
MIC90 (Staphylococcus aureus [8]): 4 µg/mL (≈ 12.2 µM)
IC50 (Escherichia coli): 17 µM
MIC (Haemophilus influenzae): > 8 µg/mL
IC50 [14]: 63 µM
MIC (Moraxella catarrhalis): > 8 µg/mL
MIC90 (Enterococcus faecium): 8 µg/mL (≈ 24.4 µM)

Source: ChEMBL document CHEMBL1138317, “Antibacterial oxazolidinones possessing a novel C-5 side chain. (5R)-trans-3-[3-Fluoro-4- (1-oxotetrahydrothiopyran-4-yl)phenyl]-2- oxooxazolidine-5-carboxylic acid amide (PF-00422602), a new lead compound” (J Med Chem, 2007)
